Reference: PMC8897028 (Acta Pharmaceutica Sinica. B, 2021)

Legend:
mTRPV3 L669A = biological target: T1, mTRPV3 L669A (Mus musculus, UniProt Q8K424, L669A); test: whole-cell patch-clamp of mTRPV3 L669A mutant in HEK293 cells; assay type: cell-based; conditions: compound 50 μmol/L; 2-APB; compared with WT mTRPV3
T1 sequence (Q8K424 1-791 L669A): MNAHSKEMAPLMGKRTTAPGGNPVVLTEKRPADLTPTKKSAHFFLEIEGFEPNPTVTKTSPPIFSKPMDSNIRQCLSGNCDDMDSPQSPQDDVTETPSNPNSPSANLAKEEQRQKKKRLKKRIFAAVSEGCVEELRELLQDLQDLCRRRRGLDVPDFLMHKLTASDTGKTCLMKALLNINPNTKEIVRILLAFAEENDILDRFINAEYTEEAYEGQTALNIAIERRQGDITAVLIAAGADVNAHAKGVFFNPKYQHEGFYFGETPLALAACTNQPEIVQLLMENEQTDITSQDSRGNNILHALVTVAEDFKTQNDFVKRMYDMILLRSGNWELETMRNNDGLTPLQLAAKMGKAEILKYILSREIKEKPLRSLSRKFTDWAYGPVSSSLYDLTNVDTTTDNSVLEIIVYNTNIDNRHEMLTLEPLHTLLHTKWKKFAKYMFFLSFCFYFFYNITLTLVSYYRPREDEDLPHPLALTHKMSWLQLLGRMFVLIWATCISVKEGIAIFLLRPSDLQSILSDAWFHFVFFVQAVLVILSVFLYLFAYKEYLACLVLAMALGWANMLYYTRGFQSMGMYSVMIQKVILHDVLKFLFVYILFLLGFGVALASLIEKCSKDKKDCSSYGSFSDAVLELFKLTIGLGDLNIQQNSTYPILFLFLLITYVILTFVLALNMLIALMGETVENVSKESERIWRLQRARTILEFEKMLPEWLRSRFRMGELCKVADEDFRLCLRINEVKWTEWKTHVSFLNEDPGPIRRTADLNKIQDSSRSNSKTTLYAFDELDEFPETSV
In short: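 Mouse Trpv3 point mutants were made by site-directed mutagenesis, sequence-verified, and transiently expressed in HEK293 cells alongside wild-type mTRPV3. Whole-cell ramp recordings (−100 to +100 mV, 500 ms, holding 0 mV) were made at 22–24 °C. Currents were activated by 2-APB, and inhibition by 50 μmol/L test compound in the presence of 2-APB was compared with wild type; n = 3–8.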

[1] = tested on: HEK293 cells expressing hTRPV3; test: cell proliferation MTT assay, HEK293 cells transfected with hTRPV3; assay type: cell-based, human; conditions: IAB at 10 and 100 μmol/L with carvacrol 300 μmol/L, 24 h
In short: (§1)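 hTRPV3-transfected HEK293 or HaCaT cells were plated at 5 × 10^3 per well for 24 h, then exposed 24 h to TRPV3 activator and/or inhibitor in culture medium. MTT (5 mg/mL solution) was added for 4 h. Medium was removed, formazan dissolved in DMSO, and absorbance read at 490 nm.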

[2] = tested on: HEK293 cells expressing hTRPV3; test: cell death assay; assay type: cell-based, human; conditions: 12 h, n = 4
In short: (§2)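 HEK293 cells 12 h after hTRPV3 transfection, or HaCaT cells, were seeded in six-well plates, randomly split into 6 groups, and treated 12 h in culture medium. Cells were detached with 0.25% trypsin (HEK293 1 min; HaCaT 7 min), centrifuged, and stained 30 min in PBS with Hoechst and PI. Five random fields per group were imaged. Death ratio = PI-labelled over Hoechst-labelled nuclei, averaged over five images; n = 4.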

HaCaT cells [3] = test: cell proliferation MTT assay, HaCaT cells; assay type: cell-based, human; conditions: IAB at 10 and 100 μmol/L with carvacrol 300 μmol/L, 24 h
In short: as §1

HaCaT cells [4] = test: cell death assay; assay type: cell-based, human; conditions: IAB added with carvacrol 300 μmol/L; 12 h
In short: as §2

| SMILES | effect of mutation on compound-induced inhibition of mTRPV3 currents (mTRPV3 L669A) | reversal of overactive TRPV3-induced inhibition of cell proliferation [1] | cell death ratio ([2]; IAB 10 μmol/L with carvacrol 300 μmol/L) | cell death ratio ([2]; IAB 100 μmol/L with carvacrol 300 μmol/L) | reversal of overactive TRPV3-induced inhibition of cell proliferation (HaCaT cells [3]) | HaCaT cell death (HaCaT cells [4]) |
| --- | --- | --- | --- | --- | --- | --- |
| O=C(/C=C/c1ccc(O)c(O)c1)O[C@@H]1[C@H](O)C[C@@](O)(C(=O)O)C[C@H]1OC(=O)/C=C/c1ccc(O)c(O)c1 [IAB, isochlorogenic acid B] | no obvious effect | significantly reversed | 11.7 ± 0.9% | 9.9 ± 1.2% | significantly reversed | dose-dependent reduction of HaCaT cell death |
| O=C(/C=C/c1ccc(O)c(O)c1)O[C@@H]1C[C@](O)(C(=O)O)C[C@@H](OC(=O)/C=C/c2ccc(O)c(O)c2)[C@H]1O [IAA, isochlorogenic acid A] | no obvious effect | – | – | – | – | – |
